A selection: hits, their analogues and other compounds. The true share with any hit is near 0.31%.
Calb biofilm kill = mixture kills Candida albicans biofilm cells. C. albicans biofilm persisters + clotrimazole, fluorescence viability; primary screen in compound mixtures of four per well. inhibition, % at 7.6 µM. actives 0.02% (n = 120,000);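 active = inhibition above 30.3% in the primary screen of four-compound pools, then above 30% when the compound was retested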;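 also: compounds exposed to preformed 24 h biofilms for 48 h; 0% = untreated biofilm control and 100% = clotrimazole plus chlorhexidine kill blank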
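System: C. albicans CAF4-2 wild-type biofilms; Medium: RPMI/MOPS medium, pH 7.0; Reagent: Clotrimazole, 50 µg/mL; Times: biofilm formation 24 h, compound exposure 48 h, 37 °C; Detection: 2-h Alamar Blue fluorescence, 535/590 nm excitation/emission; Evaluation: percent inhibition of biofilm viability.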
Rad51 HR inh = blocks human Rad51 in homologous recombination; Q06609; hRad51 DNA strand exchange, fluorescence dequenching; inhibition, % at 10 µM; actives 0.085% (n = 200,000); AID 1385;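 active = inhibition above 40% at the single screening dose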;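 also: 0% = DMSO control wells and 100% = blanks with heterologous ssDNA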
Target sequence (Q06609 whole entry, looked up): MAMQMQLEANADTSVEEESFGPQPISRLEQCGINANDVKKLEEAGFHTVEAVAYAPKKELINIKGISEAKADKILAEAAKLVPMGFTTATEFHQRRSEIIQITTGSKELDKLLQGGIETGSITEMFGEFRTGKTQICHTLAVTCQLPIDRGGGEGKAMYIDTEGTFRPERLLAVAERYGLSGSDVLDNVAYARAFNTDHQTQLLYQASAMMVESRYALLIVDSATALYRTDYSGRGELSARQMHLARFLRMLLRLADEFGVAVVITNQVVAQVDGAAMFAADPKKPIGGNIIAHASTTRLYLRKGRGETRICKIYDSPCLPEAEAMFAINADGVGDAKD
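System: hRad51 filaments on single-stranded DNA; reagent: Fluorescein- and BHQ1-tagged 47-mer duplex; compound dosing: one concentration, 10 µM final; timing: filaments 15 min 37 °C, then compound 30 min; measured by: fluorescein emission 520 nm, excitation 485 nm; benchmarks: per-plate controls and blanks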
S1P3 antag-1 = S1P3 (human) receptor antagonism; Q99500; CHO S1P3 NFAT-BLA reporter, FRET fluorescence, antagonist mode; inhibition, % at 4.98 µM; actives 0.27% (n = 170,000); AID 485;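 active = inhibition above the plate cutoff, the mean inhibition of test wells on that plate plus 3 SD, cut at about 28% in these data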;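 also: cells challenged with S1P at its EC80 of 0.8 µM; blue over green emission ratio from cleaved BLA substrate after 4 h stimulation; 0% = S1P-stimulated wells and 100% = unstimulated DMSO-only wells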
S1P3 antag-2 = confirmation of human S1P3 receptor antagonists; AID 1429; inhibition, % at 4.98 µM; actives 30% (n = 240); CHO S1P3 NFAT-BLA reporter, FRET, antagonist mode; shares compounds with S1P3 antag-1;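 active = inhibition above the hit threshold that was computed for the earlier primary screen, cut at about 30% in these data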;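 also: 0% = S1P-stimulated wells and 100% = unstimulated DMSO-only wells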
Active calls of the source: *; i = inactive; x = no result given; ! = repeats disagree.

SMILES	Calb biofilm kill	Rad51 HR inh	S1P3 antag-1	S1P3 antag-2
O=C(O)CCc1nn2c3ccccc3n(CC(=O)c3cccs3)c2nc1=O	25	-5	-18	x
O=C(NCc1ccco1)C(=S)N1CCCC1	13	6	-16	x
Cc1ccc(NC(=O)CN2CCN(S(=O)(=O)c3cccs3)CC2)cc1S(=O)(=O)N(C)C	3	1	4	x
O=C(NCCCCc1ccccc1)c1ccccc1Cl	6	-30	-5	x
Cc1cc(C)cc(NC(=O)CSc2cc(C(=O)c3nccn3C)c3ccccc3n2)c1	17	5	-5	x
CCCCCC(=O)Nc1cccc2ccccc12	12	43*	-21	x
CCOC(=O)c1sc(NN=C(C(=O)OC)C(=O)OC)c(C(=O)OCC)c1C	12	-4	-5	x
Cc1ccc(S(=O)(=O)CCNC(=O)Cc2ccc(Cl)cc2)cc1	-11	9	-9	x
CCOc1ccc(NC(=S)N2CCCN(Cc3cc(C)ccc3C)C2)cc1	7	22	-1	x
CNc1ccc(S(=O)(=O)NC)cc1[N+](=O)[O-]	7	7	-4	x
CCOC(=O)C1(CCCc2ccccc2)CCN(C(=O)CN2C(=O)CSC2=O)CC1	5	x	18	x
S=c1[nH]ccn1-c1ccccc1Cl	16	14	73*!	-13
Cc1ccc(-c2cc(C(F)(F)F)c(C#N)c(=O)[nH]2)cc1	5	x	-12	x
CNC(=S)N1N=C(c2ccc(C)cc2)CC1c1ccc(N(C)C)cc1 (stereo unspecified)	13	-6	2	x
Cc1ccc(OCCCNCCO)c(Br)c1	x	-5	x	x
CNc1nc(Nc2ccccc2)nc(OCC(F)(F)F)n1	9	-10	39*	-5
COc1cccc(-c2nc(CS(=O)(=O)CC(=O)NCc3ccccc3)c(C)o2)c1	x	x	-32	x
CC1C(c2ccccc2)N(C)C(c2ccccc2)CC1(O)c1ccc(F)cc1 (stereo unspecified)	-1	2	31*	48*
O=C(O)c1ccc(-c2ccc(/C=N/Nc3ccc([N+](=O)[O-])cc3)o2)cc1	25	i	29*	-1
CCCCCCCCCn1ccc(=N)cc1	19	6	30*	3
CCC(C)(C)C1CCc2c(sc(N)c2C(N)=O)C1 (stereo unspecified)	9	-6	38*	-3
CCc1ccc(N2CSC3=C(C#N)C(c4cccs4)CC(=O)N3C2)cc1 (stereo unspecified)	x	4	-10	x
C=CCN(CC=C)C(=O)COC(=O)c1ccc(Sc2ncn[nH]2)c([N+](=O)[O-])c1	4	0	-6	x
CCOC(=O)Cc1csc(NC(=O)/C=C/c2ccc(OC)cc2)n1	14	26	12	x
COC(=O)CCC(=O)Nc1cccc2ccccc12	x	-4	x	x
SMILES	Calb biofilm kill	Rad51 HR inh	S1P3 antag-1	S1P3 antag-2
O=C(Oc1cccc2cccnc12)c1cccc([N+](=O)[O-])c1	13	0	-6	x
COc1ccc(CCNc2ncnc3sccc23)cc1OC	14	-18	49*	23
Cc1ccc(N(C(=O)Cc2cccs2)C(C(=O)NC2CCCCC2)c2ccccn2)cc1C (stereo unspecified)	10	x	12	x
O=C(Cc1ccccc1)NCCS(=O)c1ccc(Cl)cc1 (stereo unspecified)	x	0	x	x
CC(C)(C)OC(=O)NC(CO)c1cn([C@@H](Cc2cc3ccccc3[nH]2)C(=O)N2CCN(C(=O)OC(C)(C)C)CC2)nn1 (stereo partly specified)	13	x	11	x
O=C(Cc1ccc(Cl)cc1)NCCS(=O)c1ccc(Cl)cc1 (stereo unspecified)	x	130*	x	x
COc1ccc(CCNC(=O)COc2ccc(C)nc2[N+](=O)[O-])cc1OC	-2	-1	-23	x
c1ccc2c(c1)OCC(CNc1ncnc3sccc13)O2 (stereo unspecified)	19	7	43*	26
Cc1nn(C)c(C)c1CN(Cc1nc(CCC(C)C)no1)C(C)C	27	-2	32*	13
CC(C)CNC(=O)c1cccc(NC(=O)Cc2ccc(Br)cc2)c1	9	7	30*	-14
CC1=NN(C(C#N)c2c(C)nn(Cc3ccccc3)c2C)C(C)(C)C1 (stereo unspecified)	19	-1	-26	x
CN(C)/C=C/C(=C\C(=O)C(F)(F)F)Nc1ccc(C(F)(F)F)cc1	17	1	45*	-6
CC(=O)Nc1ccc(N2C(=O)c3cccc(NC(C)=O)c3C2=O)cc1	17	14	0	x
CC(C)(C)c1cc(C(=O)Nc2ccc(F)cc2)n(Cc2ccc(F)cc2)n1	7	7	30*	24
COc1ccc(NC(=O)/C(Cl)=C(/Cl)S(=O)Cc2ccc(Cl)cc2)cn1 (stereo unspecified)	8	2	44*	x
COc1ccc([N+](=O)[O-])cc1NC(=O)C(C)c1ccccc1 (stereo unspecified)	9	5	4	x
Cc1nc(SCC2(C)CC2(Cl)Cl)n[nH]1 (stereo unspecified)	7	-61	-3	x
CC(C)(C)c1ccc(CNc2ccc([N+](=O)[O-])cn2)cc1	14	2	30*	15
COc1ccc(NC(=O)C(Cl)=C(Cl)Cl)cn1	10	-11	-7	x
CC#CC[N+](C)(C)CCCCCCCCCCCC	9	11	-9	x
c1ccc2c(-c3cc(C4CCNCC4)[nH]n3)cccc2c1	16	10	-13	x
OCCNCCCOc1cc(Cl)ccc1Cl	14	6	36*	-9
O=C(Nc1cccnc1)C(Cc1ccccc1)n1cccc1 (stereo unspecified)	x	-8	12	x
Cc1ccc(NC(=S)NCCc2ccccc2)nc1	3	-4	0	x
CCCCN(C(=O)c1ccc(S(=O)(=O)N(C)C)cc1)c1nc2ccccc2s1	14	-1	18	x
SMILES	Calb biofilm kill	Rad51 HR inh	S1P3 antag-1	S1P3 antag-2
Cc1cccc(C2(c3cccc(C)c3)CC2C(=O)Nc2ccc([N+](=O)[O-])cc2O)c1 (stereo unspecified)	16	x	76*	73*
CC(=O)NCC1COc2ccccc2O1 (stereo unspecified)	21	27	-3	x
O=C(CSc1nc2ccccc2c(=O)n1Cc1ccccc1)NCc1ccco1	x	-7	x	x
CC(C)CCc1noc(CN(C)CCC2CCOCC2)n1	16	8	-7	x
COc1ccc(Cn2c(SCC#N)nc3ccc(N4CCOCC4)cc3c2=O)cc1	7	-3	13	x
O=C(Cn1cc(C(=O)C(F)(F)F)c2ccccc21)N1CCOCC1	20	-6	0	x
Cc1ccc(S(=O)(=O)N/N=C/c2cn(C)nc2C)cc1	x	1	x	x
COc1ccc(OC)c(Nc2ccc(Nc3cc(OC)ccc3OC)nn2)c1	9	4	31*	13
Clc1ccccc1C1=CC(c2ccco2)n2ncnc2N1 (stereo unspecified)	30	x	32*	7
O=C(N/N=C/c1ccc(-c2ccc([N+](=O)[O-])cc2)o1)[C@H]1C[C@@H]1c1ccccc1	1	-50	45*	63*

Bioassay records (PubChem)
